In ChEMBL document CHEMBL1153868, “Novel 8-deaza-5,6,7,8-tetrahydroaminopterin derivatives as dihydrofolate inhibitor: design, synthesis and antifolate activity” (Eur J Med Chem, 2009) one finds IC50 data, which are given here for six compounds.

By pIC50 is commonly meant the IC50 on a negative log10 scale, so that one unit is a factor of ten.

The structures appear in SMILES notation. pIC50: −log10 of the molar value.

For one experiment, the target named is T1, Dihydrofolate reductase (Homo sapiens, UniProt P00374).
T1 sequence (P00374 whole entry): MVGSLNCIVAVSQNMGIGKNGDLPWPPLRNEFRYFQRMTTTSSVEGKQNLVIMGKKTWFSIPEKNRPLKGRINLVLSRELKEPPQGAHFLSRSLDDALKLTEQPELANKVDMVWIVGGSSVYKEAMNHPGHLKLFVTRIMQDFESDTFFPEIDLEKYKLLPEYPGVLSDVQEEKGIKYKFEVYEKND
Nature of the experiment: Inhibition of human recombinant DHFR by spectrophotometry.

The test system of another experiment is HeLa. The experiment can be described thus: Cytotoxicity against human HeLa cells after 48 hrs. Type of experiment: functional, cell-based. Summed up:
(§1)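 Exponentially growing cells maintained in supplemented RPMI-1640 medium. Exposed to a range of compound concentrations for 48 h. Growth inhibition measured by MTT and SRB assays. IC50 reported as the mean of three independent experiments.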

In a further experiment the test system is Bel-7402. The experiment can be described thus: Cytotoxicity against human Bel7402 cells after 48 hrs. Type of experiment: functional, cell-based. Particulars: Bel-7402, 48 h. Summed up:
as §1

Another experiment concerns HL-60. Nature of the experiment: Cytotoxicity against human HL60 cells after 48 hrs. Type of experiment: functional, cell-based. The conditions noted are these: HL-60, 48 h. The method in brief:
as §1

In another experiment the test system is BGC-823. The experiment can be described thus: Cytotoxicity against human BGC823 cells after 48 hrs. Type of experiment: functional, cell-based. Particulars: BGC-823, 48 h. The method in brief: as §1

For `C=CCN1c2c(N)nc(N)nc2CCC1CNc1ccc(C(=O)NC(CCC(=O)O)C(=O)O)cc1` (centres undefined), the pIC50 on Dihydrofolate reductase was 5.85; with HeLa, 5.11; with Bel-7402, 4.37; in the experiment on HL-60, 6.15; with BGC-823, 5.28.

Regarding `C=CCN1c2c(N)nc(N)nc2CCC1CNc1ccc(C(=O)NC(CCC(=O)O)C(=O)O)cc1Br` (centres undefined), the pIC50 on Dihydrofolate reductase was 5.63; with HeLa, 6.05; in the experiment with Bel-7402, 5.92; in the experiment on HL-60 it was 6.24; in the experiment with BGC-823 it was 5.18.

Take `CN(Cc1cnc2nc(N)nc(N)c2n1)c1ccc(C(=O)N[C@@H](CCC(=O)O)C(=O)O)cc1` [METHOTREXATE]: the pIC50 in the experiment on HeLa is 7.00; in the experiment on Bel-7402, 4.08; with HL-60, 6.68; in the experiment on BGC-823, 6.96.

With `Nc1nc(N)c2c(n1)CCC(CNc1ccc(C(=O)NC(CCC(=O)O)C(=O)O)cc1)N2` (centres undefined), the pIC50 at Dihydrofolate reductase is 6.25; in the experiment with HeLa, 6.02; in the experiment with Bel-7402, 4.06; in the experiment with HL-60 it was 6.05; with BGC-823, 6.36.

Turning to `Nc1nc(N)c2c(n1)CCC(CNc1ccc(C(=O)NC(CCC(=O)O)C(=O)O)cc1Br)N2CC(Br)CBr` (centres undefined), the pIC50 at Dihydrofolate reductase is 5.03; in the experiment on HeLa, 4.71; in the experiment on Bel-7402 it was 3.59; in the experiment with HL-60 it was 4.31; with BGC-823, 4.65.

Consider `C=CCN(CC1CCc2nc(N)nc(N)c2N1CC=C)c1ccc(C(=O)NC(CCC(=O)O)C(=O)O)cc1` (centres undefined), for which the pIC50 was 5.67 at Dihydrofolate reductase; 4.66 in the experiment with HeLa; 5.15 in the experiment with Bel-7402; 5.85 in the experiment with HL-60; 5.61 in the experiment with BGC-823.
